# Measured values of several laboratories.
# Target: Activin receptor type-2A (ACVR2A, Homo sapiens, UniProt P27037)
Compound,read-out,action,method,tested at,endpoint,value
Cn1c2c(Cl)c(Cl)ccc2c2cc[nH]c(=O)c21,thermal stability,,DSF,10 µM,ΔTm,2.7 °C
CCC(=O)N[C@H]1CC[C@@H](C(=O)N(C)c2ccc(-c3nc4ccccc4o3)cc2)C1,cell-free assay,,competition with immobilised ligand,1 µM,remaining binding,98%
CCN1CCC2(CC1)NC(=O)c1c(c3ccc(Cl)c(Cl)c3n1C)C2C#N (racemic),thermal stability,,DSF,10 µM,ΔTm,0.1 °C
CN1CC(Oc2cnc(C#N)cc2-c2ccn3nc(NC(=O)C4CC4)cc3c2)C1,enzyme activity,inhibitor,,1 µM,inhibition,7%
Cc1ccc(C(=O)Nc2ccc(CN3CCN(C)CC3)c(C(F)(F)F)c2)cc1C#Cc1cnc2cccnn12,enzyme activity,,,23.5 nM,remaining activity,86%
COc1cc(Cl)c(C(=O)N[C@@H](CN[C@H]2CC[C@@H](N)CC2)Cc2ccc(C#N)cc2)cc1-c1ccc(CN[C@H](C)c2ccc(C)cc2)o1,enzyme activity,inhibitor,,1 µM,remaining activity,94%
CC(C)(C)c1nc2c(s1)c1nc(N)ncc1c1ccc(NS(=O)(=O)c3c(F)cccc3F)c(F)c12,enzyme activity,inhibitor,radiometric,1 µM,remaining activity,74%
COc1cccc(CNC(=O)c2nc3scc(COCc4ccc(C(=O)O)cc4)c3c(=O)[nH]2)c1,cell-free assay,,competition with immobilised ligand,1 µM,remaining binding,92.9%
CC(C)(C)c1nc(-c2cccc(NS(=O)(=O)c3c(F)cccc3F)c2F)c(-c2ccnc(N)n2)s1,enzyme activity,inhibitor,radiometric,1 µM,remaining activity,9%
Cc1ccc(C(=O)NCc2ccsc2)cc1C#Cc1cn(C(C)C)c2ncnc(N)c12,enzyme activity,inhibitor,,1 µM,activity vs control,93%
Cn1c2c(Cl)c(Cl)ccc2c2cc(N)[nH]c(=O)c21,thermal stability,,DSF,10 µM,ΔTm,0.6 °C
Nc1ncnc2occ(-c3ccc(NC(=O)Nc4cc(C(F)(F)F)ccc4F)cc3)c12,cell-free assay,,,20 µM,remaining signal,45%
